Assay results taken from PMC10373183 (ACS Omega, 2023).
“Also recorded” adds a separate entry of the source.

Columns and labels:
[1] = LDH release cytotoxicity assay; format: cell-based; details: human, U937 cells
Outline: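 U937 cells plated and exposed to test compound at several concentrations for 4 h at 37 °C, with Triton X-100 as positive cytotoxicity control. Plates spun 1000 RPM for 5 min. Supernatants mixed with LDH detection reagent for 10 min in the dark at room temperature, then read at OD 490 nm. LC50 fitted from percent activity.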

U937 cells = assay: CellTiter-Glo Luminescent cell viability assay; format: cell-based, human; details: for inhibition at 25 µM / inhibition at 50 µM / inhibition at 100 µM / inhibition at 200 µM / GI50: Homo sapiens; for inhibition at 25 µM / inhibition at 50 µM / inhibition at 100 µM / inhibition at 200 µM: U-937, 72 h, read-out: percent inhibition at various concentrations of compounds (CellTiter-Glo, antiproliferative); for GI50: U-937, read-out: antiproliferative (U937) GI50; for antiproliferative activity (in words) / percent inhibition at various concentrations of compounds (CellTiter-Glo, antiproliferative): U937 cells; for antiproliferative activity (in words): CellTiter-Glo, four concentrations; for percent inhibition at various concentrations of compounds (CellTiter-Glo, antiproliferative): 72 h, Mitomycin C = 100%, DMSO = 0%
Outline: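 U937 cells incubated 72 h with test compound at four concentrations; CellTiter-Glo reagent added at equal volume, shaken 2 min to lyse, then held 10 min at room temperature before luminescence read. Viability = RLU test × 100/RLU control, converted to percent inhibition. GI50 fitted from percent inhibition. Mitomycin C positive control; DMSO diluent as negative control.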

Molecule | GI50 (U937 cells) [µM] | inhibition at 4 h, 12.5 µM [1] [%] | inhibition at 4 h, 25 µM [1] [%] | inhibition at 4 h, 50 µM [1] [%] | inhibition at 4 h, 100 µM [1] [%] | inhibition at 25 µM (U937 cells) [%] | inhibition at 50 µM (U937 cells) [%] | inhibition at 100 µM (U937 cells) [%] | inhibition at 200 µM (U937 cells) [%] | antiproliferative activity (in words) (U937 cells) | percent inhibition at various concentrations of compounds (CellTiter-Glo, antiproliferative) (U937 cells; 25 μM compound) | percent inhibition at various concentrations of compounds (CellTiter-Glo, antiproliferative) (U937 cells; 50 μM compound) | percent inhibition at various concentrations of compounds (CellTiter-Glo, antiproliferative) (U937 cells; 100 μM compound) | percent inhibition at various concentrations of compounds (CellTiter-Glo, antiproliferative) (U937 cells; 200 μM compound)
Cc1nn(C)c(C)c1S(=O)(=O)N1CCC(c2nc3ccccc3[nH]2)CC1 [MR-S1-18, 2-(1-((1,3,5-Trimethyl-1H-pyrazol-4-yl)sulfonyl)piperidin-4-yl)-1H-benzo[d]imidazole] | 92.6 | 0.2 | -1.8 | 0.2 | -0.4 | 11.7 | 36.4 | 43.9 | 83.4 | good antiproliferative activity | – | – | – | –
CCOCCn1c(C2CCN(S(=O)(=O)c3c(C)n[nH]c3C)CC2)nc2ccccc21 [MR-S1-19, 2-(1-((3,5-Dimethyl-1H-pyrazol-4-yl)sulfonyl)piperidin-4-yl)-1-(2-ethoxyethyl)-1H-benzo[d]imidazole] | > 200 | -4.9 | -1.3 | -1.8 | -4 | -5 | 2.2 | -1.3 | 18 | impotent; also recorded: less anti-proliferative activity | – | – | – | –
Cc1nn(C)c(C)c1S(=O)(=O)NCCc1cccc(Cl)c1 [MR-S1-8, N-(3-Chlorophenethyl)-1,3,5-trimethyl-1H-pyrazole-4-sulfonamide] | > 200 | 2.9 | -1.3 | 1.8 | 0.4 | 25.1 | 28.4 | 34.6 | 47.4 | – | – | – | – | –
Cc1nn(C)c(C)c1S(=O)(=O)NCCC1=CCCCC1 [MR-S1-2, N-(2-(Cyclohex-1-en-1-yl)ethyl)-1,3,5-trimethyl-1H-pyrazole-4-sulfonamide] | > 200 | -1.3 | -3.6 | -3.1 | -5.3 | 24.8 | 29.3 | 42.2 | 58 | – | – | – | – | –
Cc1n[nH]c(C)c1S(=O)(=O)NCCc1cccc(Cl)c1 [MR-S1-7, N-(3-Chlorophenethyl)-3,5-dimethyl-1H-pyrazole-4-sulfonamide] | > 200 | -2 | -2.4 | 0.9 | -3.1 | 14.5 | 13.4 | 24.2 | 51.6 | – | – | – | – | –
Cc1n[nH]c(C)c1S(=O)(=O)NCCc1ccccc1 [MR-S1-3, 3,5-Dimethyl-N-phenethyl-1H-pyrazole-4-sulfonamide] | 16 | -0.9 | -2.4 | -1.3 | -1.3 | 12.7 | 24.5 | 31.8 | 74.8 | moderate anti-proliferative activity | – | – | – | –
Cc1nn(C)c(C)c1S(=O)(=O)N[C@H](C)c1cccc2ccccc12 [MR-S1-15, (R)-1,3,5-Trimethyl-N-(1-(naphthalen-1-yl)ethyl)-1H-pyrazole-4-sulfonamide] | 3 | 0 | -1.3 | -1.8 | -2.7 | 19.5 | 65.1 | 88.5 | 101 | good antiproliferative activity; also recorded: most potent | – | – | – | –
N-(3,4-Bis(methoxy-d3)phenethyl-d6)-3,5-dimethyl-1H-pyrazole-4-sulfonamide [MR-S1-10] | – | – | – | – | – | – | – | – | – | less anti-proliferative activity | –8.1% | –37.5% | –39.0% | –14.5%

Second part, led by results:

GI50 (U937 cells) [µM] | Molecule | inhibition at 4 h, 12.5 µM [1] [%] | inhibition at 4 h, 25 µM [1] [%] | inhibition at 4 h, 50 µM [1] [%] | inhibition at 4 h, 100 µM [1] [%] | inhibition at 25 µM (U937 cells) [%] | inhibition at 50 µM (U937 cells) [%] | inhibition at 100 µM (U937 cells) [%] | inhibition at 200 µM (U937 cells) [%] | antiproliferative activity (in words) (U937 cells) | percent inhibition at various concentrations of compounds (CellTiter-Glo, antiproliferative) (U937 cells; 25 μM compound) | percent inhibition at various concentrations of compounds (CellTiter-Glo, antiproliferative) (U937 cells; 50 μM compound) | percent inhibition at various concentrations of compounds (CellTiter-Glo, antiproliferative) (U937 cells; 100 μM compound) | percent inhibition at various concentrations of compounds (CellTiter-Glo, antiproliferative) (U937 cells; 200 μM compound)
9.4 | Cc1n[nH]c(C)c1S(=O)(=O)N[C@H](C)c1cccc2ccccc12 [MR-S1-14, (R)-3,5-Dimethyl-N-(1-(naphthalen-1-yl)ethyl)-1H-pyrazole-4-sulfonamide] | -2.4 | -4 | -0.9 | -3.1 | 27.6 | 32.9 | 68.7 | 98.9 | good antiproliferative activity; also recorded: most potent | – | – | – | –
1.7 | Cc1n[nH]c(C)c1S(=O)(=O)NCCC1=CCCCC1 [MR-S1-1, N-(2-(Cyclohex-1-en-1-yl)ethyl)-3,5-dimethyl-1H-pyrazole-4-sulfonamide] | -0.9 | -2.2 | -0.4 | -1.8 | 18.6 | 34.5 | 54.2 | 64.2 | moderate anti-proliferative activity | – | – | – | –
> 200 | Cc1nn(C)c(C)c1S(=O)(=O)NCCc1ccc(Cl)cc1 [MR-S1-6, N-(4-Chlorophenethyl)-1,3,5-trimethyl-1H-pyrazole-4-sulfonamide] | 3.3 | -1.3 | -2 | -1.6 | 40.5 | 17.9 | 28.4 | 44.2 | – | – | – | – | –
3.3 | CCCOc1ccc(CCNS(=O)(=O)c2c(C)n[nH]c2C)cc1OCCC [MR-S1-12, N-(3,4-Dipropoxyphenethyl)-3,5-dimethyl-1H-pyrazole-4-sulfonamide] | -2.2 | 0.7 | -2.7 | -0.9 | 35.9 | 94.9 | 100 | 99.3 | good antiproliferative activity; also recorded: potent | – | – | – | –
> 200 | COc1ccc(CCNS(=O)(=O)c2c(C)n[nH]c2C)cc1OC [MR-S1-9, N-(3,4-Dimethoxyphenethyl)-3,5-dimethyl-1H-pyrazole-4-sulfonamide] | -2.7 | 2.7 | 2.4 | -2.4 | -0.5 | -26.2 | -21.2 | 2 | impotent; also recorded: less anti-proliferative activity | – | – | – | –
> 200 | Cc1nn(C)c(C)c1S(=O)(=O)NCCc1ccccc1 [MR-S1-4, 1,3,5-Trimethyl-N-phenethyl-1H-pyrazole-4-sulfonamide] | -2.9 | -2.2 | -0.9 | -1.8 | 33 | 19.2 | 37.8 | 23.2 | impotent; also recorded: less anti-proliferative activity | – | – | – | –
16 | Cc1n[nH]c(C)c1S(=O)(=O)NCCc1ccc(Cl)cc1 [MR-S1-5, N-(4-Chlorophenethyl)-3,5-dimethyl-1H-pyrazole-4-sulfonamide] | -1.8 | -2.2 | -0.2 | -2.7 | 48.3 | 44.2 | 61.5 | 78.7 | moderate anti-proliferative activity | – | – | – | –
> 200 | Cc1n[nH]c(C)c1S(=O)(=O)NCCc1c[nH]c2ccccc12 [MR-S1-16, N-(2-(1H-Indol-3-yl)ethyl)-3,5-dimethyl-1H-pyrazole-4-sulfonamide] | 3.8 | -0.9 | -1.6 | -1.8 | 14.5 | 24.1 | 22.5 | 55.9 | – | – | – | – | –
> 200 | Cc1nn(C)c(C)c1S(=O)(=O)NCCc1c[nH]c2ccccc12 [MR-S1-17, N-(2-(1H-Indol-3-yl)ethyl)-1,3,5-trimethyl-1H-pyrazole-4-sulfonamide] | -0.9 | -2 | -2 | -1.6 | 18.6 | 12.9 | 32.2 | 12.9 | impotent; also recorded: less anti-proliferative activity | – | – | – | –
